Calls of active or inactive are those of the source. The rule behind the calls is not given here.
Columns and labels:
[1] = molecular target: Protein arginine N-methyltransferase 1 (Homo sapiens) (UniProt Q99873); experiment: Inhibition of human recombinant GST-PRMT1 expressed Escherichia coli BL21 using Npl3p substrate as substrate and [3H]-SAM at 50 uM after 90 mins by scintillation counting
Method in brief: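 Human recombinant PRMT1 was incubated with Npl3p substrate and [³H]SAM (0.42 μM) in PBS pH 7.4 with compound at 50 μM for 90 min at 30 °C. Percent inhibition was determined.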

[2] = molecular target: T1, Histone-arginine methyltransferase CARM1 (Homo sapiens) (UniProt Q86X55); experiment: Activation of recombinant CARM1 using PABP1 as substrate and [3H]-SAM at 50 uM after 90 mins by scintillation counting
T1 sequence (whole entry): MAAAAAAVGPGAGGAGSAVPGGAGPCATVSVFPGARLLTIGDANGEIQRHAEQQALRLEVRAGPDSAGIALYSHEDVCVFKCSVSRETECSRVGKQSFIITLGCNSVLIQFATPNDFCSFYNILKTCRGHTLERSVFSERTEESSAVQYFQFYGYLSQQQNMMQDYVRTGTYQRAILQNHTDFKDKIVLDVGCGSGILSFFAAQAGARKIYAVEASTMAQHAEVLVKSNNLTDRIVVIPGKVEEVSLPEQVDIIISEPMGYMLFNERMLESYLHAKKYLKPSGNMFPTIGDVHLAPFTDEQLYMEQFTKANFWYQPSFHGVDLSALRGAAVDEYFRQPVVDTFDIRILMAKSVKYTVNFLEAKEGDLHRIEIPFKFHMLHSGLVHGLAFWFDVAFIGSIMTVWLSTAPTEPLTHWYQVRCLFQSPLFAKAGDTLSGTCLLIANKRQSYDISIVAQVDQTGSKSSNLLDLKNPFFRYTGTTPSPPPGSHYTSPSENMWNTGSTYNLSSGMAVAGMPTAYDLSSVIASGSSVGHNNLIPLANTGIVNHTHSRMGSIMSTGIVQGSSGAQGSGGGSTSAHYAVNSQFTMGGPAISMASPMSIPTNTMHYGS
Method in brief: (§1)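 Recombinant CARM1 (0.2 μg) was incubated with PABP1 substrate and [³H]SAM (0.42 μM) in PBS pH 7.4 for 90 min at 30 °C. Compound was tested at 50 μM, or at 3–100 μM for concentration series. Bands were Ponceau-stained, excised and counted by liquid scintillation. Activity is given as % of DMSO control; no-SAM reactions served as negative control; at least two experiments.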

[3] = molecular target: T1, Histone-arginine methyltransferase CARM1 (Homo sapiens); experiment: Activation of recombinant CARM1 using histone H3 as substrate and [3H]-SAM at 50 uM after 90 mins by scintillation counting
Method in brief: (§2)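 Recombinant CARM1 (0.2 μg) was incubated with histone H3 (1.1 μM) and [³H]SAM (0.42 μM) in PBS pH 7.4 with compound (50 μM) for 90 min at 30 °C. Methylation was measured by scintillation counting. Activity is expressed as % relative to DMSO, as the mean of at least two separate experiments.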

[4] = molecular target: T2, Histone-lysine N-methyltransferase SETD7 (Homo sapiens) (UniProt Q8WTS6); experiment: Inhibition of recombinant SET7 using histone H3 as substrate at 50 uM and [3H]-SAM after 90 mins by scintillation counting
T2 sequence (whole entry): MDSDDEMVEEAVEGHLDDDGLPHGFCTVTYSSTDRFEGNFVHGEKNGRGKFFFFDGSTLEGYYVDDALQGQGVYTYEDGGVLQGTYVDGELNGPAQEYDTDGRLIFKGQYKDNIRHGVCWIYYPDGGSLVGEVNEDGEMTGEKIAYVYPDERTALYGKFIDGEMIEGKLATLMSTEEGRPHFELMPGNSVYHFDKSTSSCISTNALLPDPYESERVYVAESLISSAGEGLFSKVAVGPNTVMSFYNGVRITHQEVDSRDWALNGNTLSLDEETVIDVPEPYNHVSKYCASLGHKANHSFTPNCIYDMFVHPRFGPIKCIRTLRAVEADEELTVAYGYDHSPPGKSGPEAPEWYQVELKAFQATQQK

[5] = molecular target: Protein arginine N-methyltransferase 6 (Homo sapiens) (UniProt Q96LA8); experiment: Inhibition of recombinant PRMT6 using histone H3 as substrate at 50 uM and [3H]-SAM after 90 mins by scintillation counting
Sequence of Protein arginine N-methyltransferase 6 (Homo sapiens) (Q96LA8 whole entry, looked up): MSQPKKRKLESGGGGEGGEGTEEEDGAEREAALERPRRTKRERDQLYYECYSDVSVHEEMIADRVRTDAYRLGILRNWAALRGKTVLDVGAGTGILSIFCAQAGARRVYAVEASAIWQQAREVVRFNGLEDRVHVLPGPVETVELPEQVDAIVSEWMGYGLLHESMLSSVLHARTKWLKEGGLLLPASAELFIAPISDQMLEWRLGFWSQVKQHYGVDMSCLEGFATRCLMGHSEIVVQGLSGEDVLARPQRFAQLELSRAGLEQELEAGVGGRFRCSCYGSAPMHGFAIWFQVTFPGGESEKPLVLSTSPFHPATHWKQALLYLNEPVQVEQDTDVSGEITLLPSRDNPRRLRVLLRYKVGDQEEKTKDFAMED

[6] = molecular target: Protein arginine N-methyltransferase 3 (Homo sapiens) (UniProt O60678); experiment: Inhibition of recombinant PRMT3 using glycine- and arginine-rich motif as substrate at 50 uM and [3H]-SAM after 90 mins by scintillation counting
Sequence of Protein arginine N-methyltransferase 3 (Homo sapiens) (O60678 2-531 limits assumed): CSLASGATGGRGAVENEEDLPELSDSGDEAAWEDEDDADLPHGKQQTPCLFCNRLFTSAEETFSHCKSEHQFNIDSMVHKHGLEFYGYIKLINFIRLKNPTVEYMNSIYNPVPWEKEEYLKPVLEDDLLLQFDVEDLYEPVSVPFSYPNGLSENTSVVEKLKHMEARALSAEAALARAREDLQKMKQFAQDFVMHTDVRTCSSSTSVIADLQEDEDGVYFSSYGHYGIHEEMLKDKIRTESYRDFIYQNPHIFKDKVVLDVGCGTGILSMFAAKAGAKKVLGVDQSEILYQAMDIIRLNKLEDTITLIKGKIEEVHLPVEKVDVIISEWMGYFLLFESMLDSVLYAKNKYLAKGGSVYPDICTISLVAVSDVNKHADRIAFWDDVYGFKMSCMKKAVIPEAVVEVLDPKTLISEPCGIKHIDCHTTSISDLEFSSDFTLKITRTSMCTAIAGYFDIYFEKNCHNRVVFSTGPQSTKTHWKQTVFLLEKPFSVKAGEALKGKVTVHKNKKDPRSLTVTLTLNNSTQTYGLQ
Method in brief: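 Recombinant PRMT3 was incubated with GAR-motif substrate and [³H]SAM (0.42 μM) in PBS pH 7.4 with compound at 50 μM for 90 min at 30 °C.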

[7] = molecular target: T1, Histone-arginine methyltransferase CARM1 (Homo sapiens); experiment: Inhibition of recombinant CARM1 using histone H3 as substrate at 50 uM and [3H]-SAM after 90 mins by scintillation counting
Method in brief: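 Recombinant CARM1 (0.2 μg) incubated with histone H3 substrate (0.5 μg; H3 1.1 μM) and [3H]SAM (0.42 μM) in PBS pH 7.4 with 50 μM compound, 90 min, 30 °C. Bands Ponceau-stained, excised, scintillation counted; activity expressed as percent of DMSO control. Means of at least two separate experiments, SD in percentage points.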

[8] = molecular target: T1, Histone-arginine methyltransferase CARM1 (Homo sapiens); experiment: Activation of recombinant CARM1 expressed in HEK293 cells co-expressing 3XFLAG-tagged PABP1 assessed as arginine methylation of PABP1 at 50 uM after 24 hrs; assay type: cell-based
Method in brief: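 Flp-In T-Rex HEK293 cells stably carrying Tet-inducible 3XFLAG-PABP1 were kept in DMEM/10% FBS with blasticidin and hygromycin. They were plated at 1 × 10⁵ cells/mL and the medium was changed after 12 h. Cells then got compound with or without tetracycline (1 μg/mL) for 24 h. RIPA lysates were immunoblotted with anti-methyl-PABP1 and anti-FLAG. Band densities were compared to DMSO control.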

[9] = molecular target: T1, Histone-arginine methyltransferase CARM1 (Homo sapiens); experiment: Activation of recombinant CARM1 using PABP1 as substrate and [3H]-SAM after 90 mins by scintillation counting; method in brief: as §1
[10] = molecular target: T1, Histone-arginine methyltransferase CARM1 (Homo sapiens); experiment: Activation of recombinant CARM1 using histone H3 as substrate and [3H]-SAM after 90 mins by scintillation counting; method in brief: as §2

Sequence of Protein arginine N-methyltransferase 1 (Homo sapiens) (Q99873 whole entry, looked up): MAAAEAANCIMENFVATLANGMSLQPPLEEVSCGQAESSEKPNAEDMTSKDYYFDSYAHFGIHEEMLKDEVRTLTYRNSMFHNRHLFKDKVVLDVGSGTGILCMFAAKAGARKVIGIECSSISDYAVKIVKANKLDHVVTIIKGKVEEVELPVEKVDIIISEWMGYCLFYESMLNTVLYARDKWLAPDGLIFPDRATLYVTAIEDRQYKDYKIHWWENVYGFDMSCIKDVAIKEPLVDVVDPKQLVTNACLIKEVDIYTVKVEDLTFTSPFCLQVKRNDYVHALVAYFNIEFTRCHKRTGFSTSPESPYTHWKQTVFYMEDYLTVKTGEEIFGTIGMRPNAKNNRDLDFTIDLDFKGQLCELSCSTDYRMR

inhibition [1]	Activity [2] [%]	Activity [3] [%]	SMILES	also measured
inactive	81.2	143	N#Cc1ccc(NC(=O)NCC(=O)Nc2ccc3[nH]c(C(=O)O)cc3c2)cc1	
inactive	7.6	125	COC(=O)c1c[nH]c2ccc(NC(=O)CNC(=O)Nc3ccc(N(C)C)cc3)cc12	
inactive			O=C(CNC(=O)Nc1ccc([N+](=O)[O-])cc1)Nc1ccc2[nH]cc(C(=O)O)c2c1	
inactive			CN(C)c1ccc(NC(=O)NCC(=O)Nc2ccc3[nH]cc(C(=O)O)c3c2)cc1	
inactive			O=C(CNC(=O)Nc1ccccc1)Nc1ccc2[nH]cc(C(=O)O)c2c1	
inactive			COc1ccc(NC(=O)NCC(=O)Nc2ccc3[nH]cc(C(=O)O)c3c2)cc1	
inactive	28.2	62.7	COC(=O)c1c[nH]c2ccc(NC(=O)CNC(=O)Nc3ccc(OC)cc3)cc12	
inactive	4.7	39.7	COC(=O)c1c[nH]c2ccc(NC(=O)CNC(=O)Nc3ccc(C)cc3)cc12	
inactive			Cc1ccc(NC(=O)NCC(=O)Nc2ccc3[nH]cc(C(=O)O)c3c2)cc1	
inactive	38.8	135	COC(=O)c1c[nH]c2ccc(NC(=O)CNC(=O)Nc3ccc(C#N)cc3)cc12	
inactive	115	134	COC(=O)c1c[nH]c2ccc(NC(=O)CNC(=O)Nc3ccc([N+](=O)[O-])cc3)cc12	
inactive			N#Cc1ccc(NC(=O)NCC(=O)Nc2ccc3[nH]cc(C(=O)O)c3c2)cc1	

Second part, the molecule before the results:

SMILES	inhibition [1]	Activity [2] [%]	Activity [3] [%]	also measured
O=C(Nc1ccc2cc(C(=O)O)cc(O)c2c1)Nc1ccc2cc(C(=O)O)cc(O)c2c1			83.1	
CCOC(=O)c1cc2cc(NC(=O)CNC(=O)Nc3ccc(OC)cc3)ccc2[nH]1	inactive	74.7	183	
O=C(CNC(=O)Nc1ccccc1)Nc1ccc2[nH]c(C(=O)O)cc2c1	inactive	172	167	
Cc1ccc(NC(=O)NCC(=O)Nc2ccc3[nH]c(C(=O)O)cc3c2)cc1	inactive	149	111	
O=C(CNC(=O)Nc1ccc([N+](=O)[O-])cc1)Nc1ccc2[nH]c(C(=O)O)cc2c1	inactive	85.3	142	
CCOC(=O)c1cc2cc(NC(=O)CNC(=O)Nc3ccccc3)ccc2[nH]1	inactive	10.5	134	
CCOC(=O)c1cc2cc(NC(=O)CNC(=O)Nc3ccc(N(C)C)cc3)ccc2[nH]1	inactive	70.6	102	
CN(C)c1ccc(NC(=O)NCC(=O)Nc2ccc3[nH]c(C(=O)O)cc3c2)cc1	inactive	135	48.3	
COC(=O)c1c[nH]c2ccc(NC(=O)CNC(=O)Nc3ccccc3)cc12	inactive	26.5	74.7	
O=C(Nc1ccc2c(O)cc(S(=O)(=O)O)cc2c1)Nc1ccc2c(O)cc(S(=O)(=O)O)cc2c1			74	inhibition [4]: 34.3%; inhibition [5]: 40.7%; inhibition [6]: 101%; inhibition [7]: 74.8%
CCOC(=O)c1cc2cc(NC(=O)CNC(=O)Nc3ccc(C#N)cc3)ccc2[nH]1	inactive	358	115	Activity [8]: Active
COc1ccc(NC(=O)NCC(=O)Nc2ccc3[nH]c(C(=O)O)cc3c2)cc1	inactive	96.3	211	
CCOC(=O)c1cc2cc(NC(=O)CNC(=O)Nc3ccc([N+](=O)[O-])cc3)ccc2[nH]1	inactive	299	176	inhibition [4]: 10.2%; Activity [9]: Dose-dependent effect; inhibition [5]: 19.3%; inhibition [6]: 54.7%; Activity [10]: Dose-dependent effect
CCOC(=O)c1cc2cc(NC(=O)CNC(=O)Nc3ccc(C)cc3)ccc2[nH]1	inactive	382	127	Activity [8]: Active

From ChEMBL document CHEMBL2176902, “Identification of small-molecule enhancers of arginine methylation catalyzed by coactivator-associated arginine methyltransferase 1” (J Med Chem, 2012)
